# Results taken from paper PMC3438513 (Cancer research, 2012).
# “And” between values parts separate entries of the source, which are not always exact repeats. Identical values can stand only once. Like-named read-outs stand apart in the source and are kept apart here.
# Tests used:
# [1] = test system: CD1d-mediated activation of NKT cells (hybridomas DN32.D3, N38-3C3, N37-1A12); type: cell-based, mouse; details: 4 h
# Method in brief: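 APCs were L cells stably transfected with WT cd1d1 cDNA. Treated with test ganglioside at increasing concentrations for 4 h at 37°C, washed extensively with PBS, then cocultured with hybridomas DN32.D3, N37-1A12 and N38-3C3 for 20–24 h at 37°C. IL-2 measured by sandwich ELISA. Triplicates, mean ± SEM; experiment repeated three times.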
# [2] = test system: α-GalCer-induced NKT cell activation; assay: In vivo α-GalCer-induced serum cytokine production; set-up: species or system C57BL/6 mice; details: 1 μg α-GalCer intravenously
# Method in brief: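 C57BL/6 mice, 6–8 weeks old, kept pathogen-free. Given α-GalCer 1 μg intravenously, with or without the test ganglioside at several concentrations. Serum taken at 2, 6, 12, 24, 48 and 72 h. IFN-γ measured by sandwich ELISA on two dilutions of pooled sera, reported as mean ± SD.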
# [3] = target: T1, mouse CD1d (Mus musculus, UniProt P11609); type: binding; details: competitor of Biotinyl PE (2 μg/mL), CD1d dimer
# T1 sequence (P11609 22-305 limits assumed): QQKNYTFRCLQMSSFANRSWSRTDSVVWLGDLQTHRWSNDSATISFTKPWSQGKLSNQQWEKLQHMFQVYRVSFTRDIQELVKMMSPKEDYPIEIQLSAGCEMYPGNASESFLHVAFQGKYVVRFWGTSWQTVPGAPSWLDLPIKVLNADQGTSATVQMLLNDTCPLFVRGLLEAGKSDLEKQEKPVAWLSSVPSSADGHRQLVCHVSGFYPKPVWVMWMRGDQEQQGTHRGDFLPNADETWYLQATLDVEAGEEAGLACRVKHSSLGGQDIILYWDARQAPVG
# T1 sequence (P01887 21-119 partner): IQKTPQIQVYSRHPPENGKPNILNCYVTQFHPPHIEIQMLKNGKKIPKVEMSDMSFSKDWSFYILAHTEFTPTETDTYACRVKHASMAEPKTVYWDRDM
# Method in brief: (§1)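 Plates coated with goat anti-mouse IgG Fc-gamma antibody, then washed three times with PBS/Tween. Added human or mouse CD1d-Ig dimer (5 μg/mL) mixed with competitor lipid and 18:1 biotinyl-PE (2 μg/mL) in PBS. Bound biotinyl-PE detected with HRP-avidin. Biotinyl-PE Kd obtained by titration without competitor, fitted to Y = (Bmax*X)/(Kd + X). Competitor constants derived by curve fitting.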
# [4] = test system: NKT cells; assay: Staining of NKT cells with lipid-loaded CD1d-Ig dimers; type: cell-based; details: human and mouse CD1d-Ig dimers loaded overnight
# Method in brief: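 Human or mouse CD1d-mouse IgG dimer (1 μg) loaded overnight at 37°C with 1.4 μg lipid or ascites in 50 μL PBS. Used to stain 2 × 10^5 NKT cells on ice for 30 min. Cells washed twice in PBS/5% FBS, then stained with PE rat anti-mouse IgG1 (A85-1) on ice for 30 min; anti-human CD3ε-APC added for human cells. Analysed by flow cytometry.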
# [5] = target: human CD1d (Homo sapiens, UniProt P15813); type: binding
# Method in brief: as §1
# [6] = test system: canonical NKT cell; details: high concentrations; ref [9], [24]; cited from earlier work
compound,measurement,setting,value
GT1b,inhibition of CD1d-mediated activation of NKT cells,"[1]; increasing doses of purified ganglioside, IL-2 (Fig 3A-C)",Only GD3 inhibited
"CCCCCCCCCCCCCCCCCCCCCCCCCC(=O)N[C@@H](CO[C@H]1O[C@H](CO)[C@H](O)[C@H](O)[C@H]1O)[C@H](O)[C@H](O)CCCCCCCCCCCCCC [α-GalCer, α-galactosylceramide]",time at which serum IFN-γ production was detectable,[2],2 h
same,time of peak serum IFN-γ production,[2],24 h
same,time of return of serum IFN-γ to baseline,[2],≤ 48 h
same,IC50,[3]; IC50 in mCD1d,95 nM and 95.1 nM
same,binding of lipid-loaded CD1d-Ig dimers to NKT cells,[4],bound to NKT cells
same,IC50,[5],84 ± 10 nM
gangliotriaosylceramide [Gg3Cer],reduction in NKT cell activation,"[1]; gangliosides 5μg/ml, IL-2 (Fig 3D)",only incubation with GD3 resulted in a significant reduction
same,inhibition of canonical NKT cell activation,[6],inhibit canonical NKT cell activation when used at high concentrations
"CCCCCCCC/C=C\CCCCCCCC(=O)OC[C@H](COP(=O)(O)OCCNC(=O)CCCCCN)OC(=O)CCCCCCC/C=C\CCCCCCCC [18:1 PE lipid, 1,2-Dioleoyl-sn-Glycero-3-Phosphoethanolamine-N-(hexanoylamine)]",IC50,[3]; read-out: IC50 in mCD1d,843 ± 181 nM
same,IC50,"[5]; read-out: IC50 in hCD1d, competitor of Biotinyl PE (2 μg/mL), CD1d dimer",882 ± 125 nM
